# Calb FLC: C. albicans growth inhibition with fluconazole, primary screen, CaCi-2 strain, Alamar Blue fluorescence. growth inhibition, % (concentration not given with the values). hit rate 0.57% among 300,000. C. albicans CaCi-2 (fluconazole-resistant clinical isolate) + fluconazole, 48 h;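 active = growth inhibition above about 58% in most replicates, limit read from the data, passing the limit was not always enough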;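 note: all wells also contain fluconazole at 8 µg/ml as a sub-toxic cotreatment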
# CSC inhib: cancer stem cell viability inhibitors, primary screen, luminescence; AID 2717, 2010; cancer stem cell-like cells viability; hit rate 1.1% among 300,000; inhibition, % at 7.5 µM; in the data active = inhibition above about 75%; tested in HMLE shEcad cells
# Mdm2-MdmX inh: inhibitors of human Mdm2-MdmX association, primary screen, cell-based, luminescence, split luciferase, SaOS-2, uHTS; Protein Mdm4 (Homo sapiens) + E3 ubiquitin-protein ligase Mdm2 (Homo sapiens), …; SaOS-2 split-luciferase Mdm2/MdmX complementation; inhibition, % at 8 µM; hit rate 3% among 330,000; AID 485346, 2010;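 active = inhibition of at least 50% at 8 µM in the primary screen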
# Target sequence (O15151 whole entry, looked up): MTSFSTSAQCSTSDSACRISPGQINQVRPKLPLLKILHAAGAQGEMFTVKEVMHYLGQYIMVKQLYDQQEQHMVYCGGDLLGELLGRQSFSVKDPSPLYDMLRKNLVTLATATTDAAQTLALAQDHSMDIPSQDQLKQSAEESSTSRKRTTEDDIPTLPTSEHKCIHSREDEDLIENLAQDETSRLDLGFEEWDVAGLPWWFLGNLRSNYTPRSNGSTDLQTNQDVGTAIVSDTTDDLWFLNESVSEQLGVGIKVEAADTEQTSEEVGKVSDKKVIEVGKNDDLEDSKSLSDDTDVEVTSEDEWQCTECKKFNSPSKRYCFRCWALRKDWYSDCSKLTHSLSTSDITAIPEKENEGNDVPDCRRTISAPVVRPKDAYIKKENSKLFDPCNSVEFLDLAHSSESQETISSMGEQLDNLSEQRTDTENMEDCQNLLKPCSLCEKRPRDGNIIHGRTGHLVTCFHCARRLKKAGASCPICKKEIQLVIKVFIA
# Target sequence (Q00987 whole entry, looked up): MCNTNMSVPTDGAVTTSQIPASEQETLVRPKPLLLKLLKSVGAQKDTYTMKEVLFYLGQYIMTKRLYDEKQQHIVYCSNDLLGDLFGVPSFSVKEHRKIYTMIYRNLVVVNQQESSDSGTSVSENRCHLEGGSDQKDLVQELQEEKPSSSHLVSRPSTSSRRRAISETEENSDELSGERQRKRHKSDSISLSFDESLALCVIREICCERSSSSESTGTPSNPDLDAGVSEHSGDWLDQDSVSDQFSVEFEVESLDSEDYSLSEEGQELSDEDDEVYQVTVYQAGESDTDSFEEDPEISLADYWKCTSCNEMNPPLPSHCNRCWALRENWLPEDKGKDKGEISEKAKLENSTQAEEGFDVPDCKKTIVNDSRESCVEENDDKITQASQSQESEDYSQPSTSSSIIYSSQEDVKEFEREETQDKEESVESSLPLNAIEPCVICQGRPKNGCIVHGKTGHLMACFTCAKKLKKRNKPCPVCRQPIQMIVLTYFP
# SKKanGAS inh: S. pyogenes SKKanGAS growth inhibitors in kanamycin, primary screen, streptokinase expression inhibitor project, SKKanGAS strain, BacTiter-Glo luminescence | 6 h | inhibition, % at 7.5 µM | hit rate 1.3% among 300,000 | AID 1662, 2009;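 active = mean replicate score, as percent of positive control median, at least 50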;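 note: strain carries kanamycin resistance gene driven by streptokinase promoter and grows in 40 µg/ml kanamycin; loss of luminescence reflects streptokinase promoter inhibition or plain growth inhibition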
# Beta cell apopt: inhibitors of cytokine-induced beta cell apoptosis, primary screen, luminescence. INS-1E cytokine-induced death, ATP luminescence, 48 h; percent of positive-control rescue, neutral wells zero. protection from apoptosis, % (test concentration not listed). hit rate 0.8% among 300,000. AID 435005, 2010;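 active = Every replicate reaches about 75%, or at least half do and their mean reaches it too, limit read from the data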;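 note: higher means more ATP so stronger rescue from cytokine killing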
# T cruzi repl: inhibitors of intracellular T. cruzi growth, primary screen, luminescence, NIH3T3 host cells; T. cruzi beta-gal in NIH3T3, 90 h; inhibition, % (test concentration not listed); hit rate 1.4% among 300,000; AID 1885, 2009;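 active = mean inhibition across valid replicates above about 55%, limit read from the data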;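 note: signal also drops with host cell toxicity which is not excluded here; higher percent means less beta-gal luminescence so fewer parasites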
#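 System: NIH/3T3 fibroblasts plus reporter T. cruzi. Medium: DMEM plus 2% FBS. Probe or stimulus: 5000 reporter trypomastigotes per well. Compound: single 50 nL compound addition per well in DMSO. Incubation: co-culture of at least 90 h after 3 h attachment. Detection: GalScreen β-gal luminescence, detergent lysis, 60 min. Evaluation: parasite load inhibition, %.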
# Mdm2-MdmX conf: Mdm2-MdmX complex disruptors, retested hits, confirmation, luminescence, single concentration; hit rate 55% among 10,000; Mdm2-MdmX binding, luminescent assay; shares compounds with Mdm2-MdmX inh; AID 489028, 2010; inhibition, % at 8 µM; in the data active = inhibition above about 40%
# FLuc counter: full-length luciferase signal inhibition, confirmation, counter-screen for Mdm2/MdmX interaction inhibitor project, cell-based, single concentration, SaOS-2 | hit rate 77% among 6,200 | SaOS-2 full-length luciferase counterscreen, luminescence | inhibition, % at 8 µM | shares compounds with Mdm2-MdmX inh;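 active = mean inhibition at 8 µM reaching about 37%, which flags the compound as non-specific, limit read from the data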;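 note: p53-null SaOS-2 cells with luciferase driven by a doxycycline-inducible promoter; compound on cells about two nights before reading with doxycycline added after day one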
# Numbers stand for hits; i = inactive; ? = inconclusive; nt = no result shown. Hits are enriched below; roughly 5.7% of the tested compounds scored in any of these assays.
SMILES,Calb FLC,CSC inhib,Mdm2-MdmX inh,SKKanGAS inh,Beta cell apopt,T cruzi repl,Mdm2-MdmX conf,others
CCOc1ccc(OCC)c(NC(=O)c2nnn(CC(=O)Nc3cc(C)cc(C)c3)c2N)c1,i,i,58.4,i,i,i,i,
CCOc1ccc(C(=O)O/N=C(\N)c2ccc([N+](=O)[O-])cc2)cc1OCC,i,nt,59.8,i,nt,i,52.3,FLuc counter=125.5
Cc1ccc(-n2nc3c(N4CCC(C(=O)NCc5ccccc5C)CC4)nnc(C)c3c2C)cc1,i,i,95.8,i,i,i,i,
CC(C)N1CCC2(CC1)N=C(c1ccc3c(c1)OCO3)CC(c1cc(Cl)ccc1O)N2 (stereo not given),i,i,69.6,i,i,i,i,
CN(C)CCCNC(=O)C[C@H]1C[C@H](C(=O)N2CCCCC2)[C@@]2(C)c3[nH]c4cc(-c5ccco5)ccc4c3CCN2C1=O,nt,nt,i,nt,nt,nt,nt,
O=C([C@@H]1Cc2ccccc2CN1)N1CCN(Cc2ccccc2)CC1,i,i,i,i,i,i,nt,
O=C(NCc1nc2ccccc2[nH]1)C1=C[C@@H](c2ccccc2)C[C@@H](OCCCCO)O1,i,i,i,i,i,i,nt,
COc1ccc(-c2c(C)nn3c(N4CCN(Cc5ccccc5)CC4)cc(C)nc23)cc1OC,i,i,50,i,i,i,i,
O=C(COC(=O)c1ccc(O)cc1O)Nc1nnc(-c2ccccc2)o1,i,i,i,i,i,i,nt,
CCNc1nc(Nc2ccc(C)c(Cl)c2)c2cnn(C)c2n1,i,i,i,i,i,i,nt,
CN(C)C(=O)CCc1ccc2c3c([nH]c2c1)[C@]1(CCC2CCCC2)[C@@H](C(=O)N2CCOCC2)C[C@H](CC(=O)NCCC2=CCCCC2)C(=O)N1CC3,nt,nt,54,nt,nt,nt,57,FLuc counter=61
CCc1ccc(NC2=CC(=O)C(=O)c3ccccc32)cc1,nt,nt,70,nt,nt,nt,65,FLuc counter=85
COc1cc(C(C(=O)NC2CCCC2)N(C(=O)c2snc(C(N)=O)c2N)c2ccccc2)cc(OC)c1OC (stereo not given),i,i,i,i,i,i,nt,
CCN(CC(=O)Nc1c(F)cccc1F)C(=O)c1cc(-c2cccs2)nn1-c1ccccc1,i,nt,60,i,i,i,i,FLuc counter=86
COc1cccc(NC(=O)Cn2nnc(C(=O)Nc3ccccc3)c2N)c1,i,i,i,i,i,i,nt,
Cc1ccc(CNC(=O)/C=C/c2c(Cl)cccc2Cl)cc1,i,i,55.5,i,i,i,i,
CC1Cc2ccccc2N1C(=O)C1CC(=O)N(c2ccccc2)C1 (stereo not given),i,i,i,i,i,i,nt,
CC(C)(C)C(=O)Cn1c(=N)n(Cc2ccccc2)c2ccccc21,i,i,i,i,i,i,nt,
Cc1cn2c(nc1=O)OC1CC2OC1CO (stereo not given),?,i,i,i,i,i,nt,
Cc1cc(NC(=O)C2CCCCC2)n(-c2nc3ccccc3[nH]2)n1,i,i,56.9,i,i,i,43.1,FLuc counter=67.6
CCCCOc1ccccc1C1CC(=O)NC2=C1C(=O)CCC2 (stereo not given),i,i,i,i,i,i,nt,
Cc1ccc(N=Nc2c(N)n[nH]c2N)cc1,i,i,i,i,i,i,nt,
COc1ccc(-c2csc(/C(C#N)=C/Nc3ccc4c(c3)OCCO4)n2)cc1,i,i,52,i,i,i,i,
O=C(OCn1ncc(Br)c(Br)c1=O)c1ccccc1Cl,i,i,99.2,i,112.1,58.6,98.4,FLuc counter=i
